Measured values taken from PMC3609577 (Diabetes, 2013).

Columns and labels:
[1] = system: C57BL/6 mice on a high-fat diet; experiment: Glucose homeostasis and liver lipid metabolism in high-fat diet obese mice; assay type: in vivo, mouse
[2] = system: AMPK; conditions: cited from earlier work
[3] = molecular target: T1, endogenous CD38 (A549 cells) (Homo sapiens, UniProt P28907); experiment: Endogenous CD38 NAD+ase activity in protein lysates from A549 cells; assay type: biochemical
T1 sequence (P28907 1-300): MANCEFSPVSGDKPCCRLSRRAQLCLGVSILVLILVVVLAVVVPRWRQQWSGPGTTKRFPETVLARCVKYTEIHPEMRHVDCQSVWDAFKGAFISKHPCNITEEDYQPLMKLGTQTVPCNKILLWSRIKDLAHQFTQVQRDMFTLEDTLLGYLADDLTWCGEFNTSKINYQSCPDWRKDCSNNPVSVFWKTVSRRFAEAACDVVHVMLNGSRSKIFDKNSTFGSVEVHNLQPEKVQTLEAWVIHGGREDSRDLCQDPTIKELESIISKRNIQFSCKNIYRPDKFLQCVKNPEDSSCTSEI

[4] = system: A549 cells; experiment: Intracellular NAD+ levels in A549 cells; assay type: cell-based, human; conditions: for Intracellular NAD+ levels over time in cells incubated in PBS: A549 cells in PBS, quercetin 50 μmol/L, apigenin 25 μmol/L; for Intracellular NAD+ levels, dose response: A549 cells, 6 h incubation
[5] = system: wild-type and CD38 knockout MEFs; experiment: Intracellular NAD+ levels in wild-type and CD38 knockout MEFs; assay type: cell-based, mouse; conditions: quercetin 50 μmol/L, 6 h; for Intracellular NAD+ levels in CD38 knockout MEFs: apigenin 25 μmol/L
[6] = molecular target: T2, CD38 (Mus musculus, UniProt P56528); experiment: Liver CD38 activity, NAD+ and protein readouts in high-fat diet obese mice; assay type: in vivo; conditions: 100 mg/kg i.p. daily for 1 week vs vehicle
T2 sequence (P56528 1-304): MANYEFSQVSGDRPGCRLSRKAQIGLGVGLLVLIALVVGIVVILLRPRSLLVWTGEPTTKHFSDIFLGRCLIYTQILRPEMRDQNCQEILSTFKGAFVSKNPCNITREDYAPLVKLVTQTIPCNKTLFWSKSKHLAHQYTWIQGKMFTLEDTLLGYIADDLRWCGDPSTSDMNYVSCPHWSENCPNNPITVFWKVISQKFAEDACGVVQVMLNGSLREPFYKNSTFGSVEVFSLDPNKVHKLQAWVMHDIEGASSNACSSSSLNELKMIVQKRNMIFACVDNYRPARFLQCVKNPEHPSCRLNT
Procedure, shortened: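 Twelve 20-week-old C57BL/6 mice were fed a high-fat diet (60% of calories from fat) ad libitum for 4 weeks, then randomised into two groups. Groups received the test compound at 100 mg/kg i.p. or DMSO vehicle once daily for 7 days while staying on the diet. Hepatic NAD+ was measured by enzymatic cycling. Liver lysates were immunoblotted with anti-acetyl-lysine and quantified as intensity-profile area; n = 3 per group.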

[7] = molecular target: T3, recombinant human CD38 (Homo sapiens, UniProt P28907); experiment: In vitro CD38 ADP-ribosyl-cyclase activity; assay type: biochemical
T3 sequence (P28907 43-300 limits assumed): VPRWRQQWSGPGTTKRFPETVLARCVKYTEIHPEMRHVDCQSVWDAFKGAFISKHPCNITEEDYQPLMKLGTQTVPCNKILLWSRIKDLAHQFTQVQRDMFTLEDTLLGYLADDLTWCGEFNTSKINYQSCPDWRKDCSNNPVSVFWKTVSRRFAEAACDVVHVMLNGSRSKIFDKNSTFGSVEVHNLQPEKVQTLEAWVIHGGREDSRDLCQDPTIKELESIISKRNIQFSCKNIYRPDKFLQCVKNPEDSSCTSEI

[8] = system: atherosclerosis in mice; conditions: cited from earlier work
[9] = system: HepG2 cells; experiment: Protein acetylation in HepG2 cells; assay type: cell-based, human
[10] = system: HepG2 cells; experiment: Lipid accumulation in HepG2 cells; assay type: cell-based, human; conditions: 0.5 mmol/L oleate/palmitate (2:1) plus 25 μmol/L apigenin
[11] = system: CD38; conditions: ref Kellenberger et al. 19; cited from earlier work
[12] = molecular target: T3, recombinant human CD38; experiment: In vitro CD38 NAD+ase activity; assay type: biochemical
[13] = system: SIRT1; conditions: cited from earlier work

Compound: O=c1cc(-c2ccc(O)cc2)oc2cc(O)cc(O)c12 [apigenin, 5,7-dihydroxy-2-(4-hydroxyphenyl)-4H-1-benzopyran-4-one]
- Total triglyceride content in the liver ([1]; 100 mg/kg i.p. daily for 1 week vs control): lower triglyceride levels in the liver
- Liver mRNA expression of lipid oxidation markers (RT-PCR) ([1]; 100 mg/kg i.p. daily for 1 week vs vehicle): increased expression of the enzymes MCAD and LCAD in the liver
- Glucose homeostasis (glucose tolerance test, AUC) ([1]; 100 mg/kg i.p. daily for 1 week, 1.5 g/kg i.p. dextrose): improve glucose homeostasis
- Food intake and body weight during treatment ([1]; 100 mg/kg i.p. daily for 7 days vs vehicle): no difference in these parameters between groups
- Fasting blood glucose levels ([1]; 100 mg/kg i.p. daily, 24 h fasting, day 7): significantly lower
- Blood glucose levels, ad libitum feeding ([1]; 100 mg/kg i.p. daily, after 4 days of treatment vs control): significantly lower blood glucose levels
- AMPK activation [2]: very poor AMPK activator
- IC50 [3]: 14.8 ± 2.2 µM
- Intracellular NAD+ levels over time in cells incubated in PBS [4]: protected against NAD^+ depletion
- Intracellular NAD+ levels, dose response [4]: increased NAD^+ levels in cells in a dose-dependent manner
- Intracellular NAD+ levels in CD38 knockout MEFs [5]: had no effect on NAD^+ levels
- CD38 activity in the liver [6]: decreased CD38 activity in the liver
- Global acetylation of proteins in liver (acetyl-lysine antibody) [6]: statistically significant decrease in global acetylation of proteins
- Hepatic NAD+ levels [6]: increase in hepatic NAD^+ levels
- Liver expression of CD38, SIRT1, Nampt (immunoblot) [6]: no significant differences in the expression of CD38, SIRT1, or Nampt
- Liver phosphorylation (Thr172) and total levels of AMPK (immunoblot) [6]: did not see any changes in phosphorylation or total levels of AMPK
- IC50 [7]: 12.8 ± 1.6 µM
- Atherosclerosis in mice [8]: ameliorate atherosclerosis in mice
- Total protein acetylation ([9]; apigenin 25 μmol/L, 6 h): decreases total protein acetylation
- Acetylation of p53 (K382) and RelA/p65 (K310) ([9]; apigenin 25 M (so in the source), 4 hours, MG132 10 µM): decreased acetylation of p53 at K382 and also of RelA/p65 at K310
- Lipid accumulation (total triglycerides) in cells [10]: decreases lipid accumulation in cells

Compound: O=c1c(O)c(-c2ccc(O)c(O)c2)oc2cc(O)cc(O)c12 [quercetin, 2-(3,4-dihydroxyphenyl)-3,5,7-trihydroxy-4H-chromen-4-one]
- CD38 inhibition in vitro [11]: inhibit CD38 in vitro
- IC50 [12]: 13.8 ± 2.1 µM
- IC50 [3]: 16.4 ± 1.8 µM
- Intracellular NAD+ levels over time in cells incubated in PBS [4]: NAD^+ levels were stable over time
- Intracellular NAD+ levels, dose response [4]: promotes an increase in intracellular NAD^+ in a dose-dependent manner
- SIRT1 activation in vitro [13]: activate SIRT1 in vitro
- Intracellular NAD+ levels in CD38 knockout MEFs [5]: does not further increase NAD^+ levels in CD38 knockout MEFs
- Intracellular NAD+ levels in wild-type MEFs ([5]; wild-type MEFs): promotes an increase in NAD^+ in the wild-type MEFs
- Atherosclerosis in mice [8]: ameliorate atherosclerosis in mice
